PubChem BioAssay AID743214 (The Scripps Research Institute Molecular Screening Center, 2013)
The campaign covered roughly 2,100 compounds. About 10 (0.5%) were called active. A selection follows. A number with no mark means an inactive call.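 How the source made its calls: active means mean triplicate inhibition above the solvent-only control wells' mean plus 3 SD (cut at about 12% in these data); inactive means the rest.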

Target: Disintegrin and metalloproteinase domain-containing protein 17 (Homo sapiens) (UniProt P78536)
Sequence (P78536 215-824 limits assumed): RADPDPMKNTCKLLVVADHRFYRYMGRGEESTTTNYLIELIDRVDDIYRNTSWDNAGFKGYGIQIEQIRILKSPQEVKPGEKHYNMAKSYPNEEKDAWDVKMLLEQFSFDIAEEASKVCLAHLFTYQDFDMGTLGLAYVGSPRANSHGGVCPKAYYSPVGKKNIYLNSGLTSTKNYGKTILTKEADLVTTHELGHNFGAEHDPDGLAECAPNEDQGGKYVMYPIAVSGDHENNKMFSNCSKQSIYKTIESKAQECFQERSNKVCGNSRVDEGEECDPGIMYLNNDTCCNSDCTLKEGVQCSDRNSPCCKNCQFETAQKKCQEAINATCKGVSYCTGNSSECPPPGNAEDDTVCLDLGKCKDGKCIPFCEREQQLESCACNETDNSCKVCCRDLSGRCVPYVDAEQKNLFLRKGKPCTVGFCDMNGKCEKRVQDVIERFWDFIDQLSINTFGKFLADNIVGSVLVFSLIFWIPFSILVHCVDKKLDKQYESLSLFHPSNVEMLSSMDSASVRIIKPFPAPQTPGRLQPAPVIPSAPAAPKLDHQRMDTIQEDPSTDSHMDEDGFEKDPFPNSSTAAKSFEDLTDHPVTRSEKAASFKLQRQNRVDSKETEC
Experiment: inhibition of ADAM17 peptide cleavage – biochemical, QFRET, high throughput, counter-screen for ADAM10 exosite inhibitor project (AID 743214);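 further: 0% = DMSO wells and 100% = marimastat wells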
Conditions: EDANS fluorescence, at 6.95 µM, hits give high values
Outline: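 Assay system – ADAM17 protease with quenched-FRET EDANS/DABCYL peptide substrate · Amount – ADAM17 2X stock, 20 nM · Schedule – 30 min compound–enzyme preincubation, then 3 h reaction, both 25 °C · Measured by – EDANS fluorescence 359/460 nm · Read-out – percent inhibition of ADAM17 cleavage · Replicates – each compound tested in triplicate wells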

In order of falling inhibition:
1. CCOc1cc(/C=N/NC(=O)c2cc(-c3ccccc3)nc3ccccc23)ccc1O  4.94%
2. Cc1ccc(NS(=O)(=O)c2ccc(C)c(NC(=O)COc3ccc4ccccc4c3)c2)c(C)c1  4.43%
3. O=C(OCc1ccc(-c2ccccc2)cc1)c1cccc(O)c1  4.02%
4. C=CCC[C@@H](Cc1ccc(F)cc1)C(=O)O[C@H](CNC(=O)[C@H](CC=C)CC(=O)N(CCO)Cc1ccccc1)c1ccccc1  3.84%
5. O=C(COC(=O)CCCSc1nc2ccccc2[nH]1)Nc1ccc(Oc2ccccc2)cc1  3.79%
6. O=C(CSCc1ccc(Br)cc1)Nc1ccc(S(=O)(=O)N2CCCCCC2)cc1  3.71%
7. Cc1ccc(NC(=O)c2nc[nH]c2C(=O)N[C@@H](CCCCNC(=O)OC(C)(C)C)C(=O)OC(C)(C)C)cc1  3.32%
8. C=C(C)COc1ccc(-c2n[nH]c(C)c2-c2ccccc2)c(O)c1  3.15%
9. COc1cc(/C=C2/SC(=S)N(Cc3ccccc3)C2=O)cc(OC)c1O  3.03%
10. O=C(Nc1cccc(S(=O)(=O)Nc2ccc(Cl)cc2)c1)c1ccc2c(c1)OCCO2  2.96%
11. CCOc1ccc(Br)cc1S(=O)(=O)Nc1ccc(C(=O)OC(C)C(=O)N(C)c2ccccc2)cc1 (stereo not drawn)  2.71%
12. COc1ccc([C@@H]2[C@@H]3C(=O)N(C(C)(C)C)C(=O)[C@@H]3[C@]3(Cc4ccccc4)C(=O)N(c4cccc(Br)c4)C(=O)N23)cc1  2.34%
13. COc1cccc(NC(=O)CN2CCN(c3nc(-c4cccc(OC)c4)cs3)CC2)c1  2.32%
14. O=C(Cc1ccc(Cl)c(Cl)c1)Nc1ccc(SC(F)F)cc1  2.25%
15. COc1cc(C2CC(=O)N3CN(Cc4ccccc4)CSC3=C2C#N)ccc1OCc1ccccc1 (stereo not drawn)  2.1%
16. CC(C)(C)c1ccc(S(=O)(=O)NCC2CCN(C(=O)C(=O)c3cc4ccccc4o3)CC2)cc1  1.76%
17. N/C(Cc1ccc([N+](=O)[O-])cc1)=N\OC(=O)COc1ccc2ccccc2c1  1.74%
18. CCCCCc1c(-c2ccc(OC)c(OC)c2)ncn1CCc1ccccc1OC  1.69%
19. COc1ccc(C(N)c2csc(NC(=O)Nc3cccc(C(F)(F)F)c3)n2)cc1 (stereo not drawn)  1.65%
20. CCOc1ccc(Nc2oc(Cc3ccccc3)nc2C#N)cc1  1.58%
21. CC(N=Cc1nc(-c2ccccc2)oc1O)c1ccccc1 (stereo not drawn)  1.57%
22. COc1ccc(NS(=O)(=O)c2ccc(C)c(C(=O)NNC(=O)c3csc(N4CCOCC4)n3)c2)cc1  1.55%
23. CCC(C(=O)OCC(=O)Nc1ccccc1-c1ccccc1)c1ccccc1 (stereo not drawn)  1.36%
24. C#CCN(C[C@H]1[C@H](OC(=O)NC2CCCC2)[C@H](OC(=O)NC2CCCC2)C[C@H]2C(=O)N(c3ccccc3)C(=O)[C@@H]12)S(=O)(=O)c1ccc(C)cc1  1.32%
25. Cc1ccc(S(=O)(=O)N2CCN(C(=O)COC(=O)c3c(C)cc(C)cc3C)CC2)c(C)c1  1.25%
26. COc1cc(Cl)c(S(=O)(=O)N2CCN(Cc3ccc4c(c3)OCO4)CC2)cc1Cl  1.24%
27. CCC1(C)Cc2c(sc3nnn(CC(=O)Nc4ccc(Cl)cc4)c(=O)c23)CO1 (stereo not drawn)  1.24%
28. O=C(CC(O)(C(F)(F)F)C(F)(F)F)Nc1ccc(Cl)c(Cl)c1  1.21%
29. COC(=O)C1NN=C(C(=O)c2ccc(Br)cc2)C1c1cccc(Br)c1 (stereo not drawn)  1.16%
30. COc1cccc(C2CC(c3ccccc3)=NN2S(=O)(=O)c2ccccc2)c1OC (stereo not drawn)  1.14%
31. COc1ccc(C(CCN(Cc2ccc(OC)c(OC)c2)C(=O)CCl)c2ccccc2)cc1 (stereo not drawn)  1.03%
32. CN(C)S(=O)(=O)c1cccc(NC(=O)COC(=O)C2(c3ccccc3F)CCCC2)c1  0.96%
33. O=S(=O)(c1ccccc1)N(Cc1cccc(F)c1)c1ccccc1  0.96%
34. O=C1NC(Nc2nc3ccccc3s2)(C(F)(F)F)C(=O)N1C1CCCCC1 (stereo not drawn)  0.94%
35. COC(=O)[C@@]12C[C@@H](CC(=O)NCCCCc3ccccc3)C(=O)N(CCc3ccc(OC)c(OC)c3)C1=CCC(C)(C)C2  0.87%
36. COc1ccc(Cl)cc1NC(=O)COC(=O)C(CC(C)C)N1C(=O)C2CC=CCC2C1=O (stereo not drawn)  0.79%
37. CC(C)(C)N1C(=O)[C@H]2[C@@H](c3ccc(Br)cc3)N3C(=O)N(c4cccc(Cl)c4)C(=O)[C@@]3(C)[C@H]2C1=O  0.76%
38. S=c1[nH]cc(-c2ccc(Cl)cc2)n1-c1ccccc1  0.72%
39. O=C(CSC1=NCCS1)Nc1nc(-c2ccccc2)cs1  0.66%
40. Cc1ccc(S(=O)(=O)N(CC(=O)Nc2cccnc2)c2ccc(Br)cc2)cc1  0.35%
41. CC(C)(C)c1ccc(C(=O)Nc2cc(Cl)c(Br)cc2C(=O)O)cc1  0.16%
42. O=S(=O)(c1cccc(S(=O)(=O)N2CCC(n3nnc4ccccc43)CC2)c1)N1CCCCC1  0.16%
43. O=C(NCCc1ccc(Cl)cc1Cl)c1cc([N+](=O)[O-])c[nH]c1=O  0.13%
44. Cc1ccc(/C=N/NC(=O)CSc2nc3ccccc3o2)cc1  0.11%
45. Cn1c(CNc2nc(-c3ccccc3)cs2)nnc1SCC(=O)c1ccccc1  0.06%
46. COc1ccc(OCCCn2cccc2/C=C2/C(=N)N3OC(C)=CC3=NC2=O)cc1  0.03%
47. O=Cc1cn(CCOc2ccc(F)cc2)c2ccccc12  -0.11%
48. Cc1cccc(CCNS(=O)(=O)c2ccc(S(=O)(=O)NC3CCCC3)cc2)c1  -0.14%
